NPY Y2 blocker = NPY-Y2 receptor antagonists, primary screen, cell-based. Neuropeptide Y receptor type 2 (Homo sapiens), P49146. NPY-Y2 expressing cells, antagonist mode. inhibition, % at 2.7 µM. 140,000 tested, 0.99% active; in the data active = inhibition above about 17%;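 also: 0% = vehicle with agonist challenge and 100% = reference antagonist with challenge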
Target sequence (P49146 whole entry, looked up): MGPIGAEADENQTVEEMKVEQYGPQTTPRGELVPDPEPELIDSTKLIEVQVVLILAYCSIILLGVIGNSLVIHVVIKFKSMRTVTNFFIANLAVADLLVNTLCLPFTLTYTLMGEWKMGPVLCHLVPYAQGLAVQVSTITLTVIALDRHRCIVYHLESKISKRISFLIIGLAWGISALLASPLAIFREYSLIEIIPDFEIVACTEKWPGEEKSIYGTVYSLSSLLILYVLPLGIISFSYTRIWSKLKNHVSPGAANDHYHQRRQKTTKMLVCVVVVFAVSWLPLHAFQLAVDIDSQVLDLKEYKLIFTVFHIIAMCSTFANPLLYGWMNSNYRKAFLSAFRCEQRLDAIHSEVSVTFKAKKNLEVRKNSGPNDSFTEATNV
NPY-Y2 PAM-ag = NPY-Y2 potentiators or agonists, primary screen, cell-based. activation, % at 3.6 µM. 220,000 tested, 0.45% active. cells expressing NPY-Y2, potentiator/agonist read-out; in the data active = activation above about 27%;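 also: cells stimulated with NPY near EC25 plus isoproterenol at EC100; 0% = vehicle plus submaximal agonist and 100% = vehicle plus saturating agonist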
m-calpain inh = inhibitors of pig calpain II, primary screen, biochemical, fluorogenic peptide substrate, 1536-well; inhibition, % at 16 µM; 220,000 tested, 0.37% active; purified calpain II, 30 min;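 active = inhibition above about 50%, limit read from the data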
Tb hexokinase = Trypanosoma brucei hexokinase 1 inhibitors, primary screen, biochemical, G6PDH-coupled NADH absorbance, MLSCN library; hexokinase 1 [Trypanosoma brucei]; recombinant TbHK1, G6PDH-coupled NADH A340; inhibition, % at 10 µM; 220,000 tested, 0.11% active; AID 1430, 2008;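 active = inhibition of 50% or more in the single-dose primary screen; inactive = inhibition below 50%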
NPY1 pot ag = NPY-Y1 receptor potentiators or agonists, primary screen, cell-based. 220,000 tested, 0.37% active. AID 1304, 2008. NPY-Y1 expressing cells, potentiator/agonist activation. Neuropeptide Y receptor type 1 (Homo sapiens), P25929. activation, % at 3.6 µM; in the data active = activation above about 33%, passing the limit was not always enough;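 also: cells stimulated with NPY at EC10 then isoproterenol at EC100; 0% = low agonist plus stimulus and 100% = saturating agonist plus stimulus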
NPY Y1 blocker = NPY-Y1 receptor antagonists, primary screen, cell-based; Neuropeptide Y receptor type 1 (Homo sapiens), P25929; HEK293-CNG Y1 cells, membrane potential fluorescence; NPY at EC95, then isoproterenol; inhibition, % at 3.6 µM; 200,000 tested, 1% active;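 active = inhibition above the campaign mean inhibition of all tested compounds plus 3 SD, cut at about 20% in these data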;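 also: 0% = DMSO wells given NPY plus isoproterenol and 100% = isoproterenol alone without NPY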
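Benchmarks – high control isoproterenol alone, low control NPY with isoproterenol · Material – HEK293 Y1/CNG channel cell line · Times – dye 3 h, compound 60 min room temperature, stimulation 45 min · Probe or stimulus – NPY (25 nM), isoproterenol (1 µM), Ro 20-1724 (25 µM) · Evaluation – % inhibition of NPY effect · Signal – fluorescence, membrane potential probe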
NPY-Y1 confirm = NPY-Y1 potentiators or agonists, confirmation, cell-based; shares compounds with NPY1 pot ag; cell-based NPY-Y1 potentiator/agonist assay; activation, % at 3.6 µM; 280 tested, 20% active; AID 1546, 2009; in the data active = activation above about 45%;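 also: cells challenged with NPY at its EC10 plus isoproterenol stimulus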
NPY-Y2 counter = NPY-Y2 potentiators or agonists, counter-screen for NPY-Y1 potentiator project, cell-based, fluorescence; shares compounds with NPY1 pot ag; HEK293-CNG cells, membrane-potential fluorescence (FLIPR), 1536-well; activation, % at 3.6 µM; 280 tested, 20% active; AID 1649, 2009; in the data active = activation above about 33%
NPY-Y1 ag = NPY-Y1 direct agonists without NPY, confirmation, counter-screen for NPY-Y1 potentiator project, cell-based, fluorescence; shares compounds with NPY1 pot ag; HEK293 Y1-CNGC, membrane potential fluorescence, agonist mode; activation, % at 3.6 µM; 280 tested, 50% active;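 active = percent activation above the mean of DMSO-only control wells plus 3 SD of those wells, cut at about 18% in these data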;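 also: cells challenged with isoproterenol plus Ro 20-1724 with no NPY in test wells; Y1 agonism lowers isoproterenol-driven cAMP and reduces probe fluorescence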
NPY-Y2 agonist = NPY-Y2 direct agonists without NPY, counter-screen for NPY-Y1 potentiator project, cell-based, fluorescence | shares compounds with NPY1 pot ag | HEK293 Y2-CNGC, membrane potential fluorescence, agonist mode | activation, % at 3.6 µM | 280 tested, 67% active | AID 1698, 2009;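 active = activation above the solvent-only control wells' mean plus 3 SD, cut at about 11% in these data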;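 also: 0% = DMSO with isoproterenol and 100% = 40 nM NPY maximal response; agonism lowers cAMP so well fluorescence drops in active wells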
CNGC counter = CNGC cAMP sensor activity inhibitors, counter-screen for NPY-Y1 potentiator/agonist project, cell-based, HEK293-CNG parental, membrane potential fluorescence, Y1 set; shares compounds with NPY1 pot ag; isoproterenol cAMP; inhibition, % at 3.6 µM; 280 tested, 42% active; AID 1704, 2009;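 active = inhibition above the mean of stimulated solvent-only control wells plus 3 SD, cut at about 22% in these data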;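 also: 0% = isoproterenol-stimulated DMSO wells and 100% = unstimulated DMSO wells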
An asterisk follows results filed as active; i = inactive; . = no result shown. Only some compounds are listed: those with a hit (about 2.3% of all), similar ones and a draw of the others.

SMILES | NPY Y2 blocker | NPY-Y2 PAM-ag | m-calpain inh | Tb hexokinase | NPY1 pot ag | NPY Y1 blocker | NPY-Y1 confirm | NPY-Y2 counter | NPY-Y1 ag | NPY-Y2 agonist | CNGC counter
CC(C)CN(CC(C)C)CC(O)COc1ccc([N+](=O)[O-])cc1 (configuration not stated) | 6 | -9 | 13 | -7 | -12 | 8 | . | . | . | . | .
COc1ccc(CNC(=O)C2CCCN(Cc3nc(-c4cccc(C)c4)oc3C)C2)cc1 (configuration not stated) | . | -23 | 10 | -2 | -22 | 3 | . | . | . | . | .
O=C1C(Nc2ccccc2)=C(N2CCCCC2)C(=O)c2ccccc21 | 1 | 2 | 9 | -6 | -20 | 3 | . | . | . | . | .
Cc1nnc(SCc2cc(=O)[nH]c(=S)[nH]2)s1 | . | -7 | 18 | -1 | 12 | -1 | . | . | . | . | .
Cc1cc(OCC(O)CN)ccc1Cl (configuration not stated) | . | 20 | -10 | -1 | 51* | 2 | 12 | 9 | 8 | 18* | 5
CCOCCCNCC(O)c1ccccc1 (configuration not stated) | 0 | 1 | -3 | 1 | -43 | 9 | . | . | . | . | .
O=C(CN1C(=O)NC(c2ccccc2)(c2ccccc2)C1=O)c1c[nH]c2ccccc12 | . | 28 | -20 | 2 | 40* | -8 | 36 | 28 | 34* | 21* | 29*
C/C(N)=C(/C#N)C(=O)CSc1nc2ccccc2c(=O)n1-c1ccc(C)c(Cl)c1 | 4 | 1 | -9 | -9 | 15 | 7 | . | . | . | . | .
CC1(C)Cc2c(cnn2-c2ccccc2)-c2c1c1ccccc1n2CC(O)CBr (configuration not stated) | -3 | 13 | -91 | -14 | 50* | -14 | 25 | 13 | 12 | 12* | 14
Cc1cccc(Nc2nc(N)c([N+](=O)[O-])c(NCc3ccccc3)n2)c1 | . | 34 | 17 | -11 | 50* | . | 48* | 32 | 33* | 31* | 45*
CCOC(=O)c1c(C)[nH]c(C(=O)C(C)Cl)c1C (configuration not stated) | . | -13 | -7 | -11 | 4 | 2 | . | . | . | . | .
CCOC(=O)c1c(-c2ccccc2)cn2c(C)cc(C)nc12 | . | -5 | i | -9 | -12 | 2 | . | . | . | . | .
CCOCCOC(=O)COc1ccc(N2C(=O)c3ccccc3C2=O)cc1 | 2 | 11 | 37 | -2 | 44* | -3 | 83* | 55* | 63* | 44* | 80*
Cc1c(/C=N/Nc2nc3ccccc3[nH]2)c2ccccc2n1C | . | 37 | -38 | -37 | 56* | . | 47* | 41* | 35* | 43* | 34*
Clc1ccc(-[n+]2c(-c3cccc(Br)c3)[nH]c3nc4ccccc4nc32)cc1 | . | 7 | -59 | -23 | 51* | . | 50* | 47* | 5 | 36* | 6
Cc1cc(C)c(C#N)c(N2CCN(Cc3ccccc3)CC2)n1 | 0 | 0 | 25 | -4 | 78* | 2 | -13 | -8 | -16 | 5 | -2

Bioassay records as filed in PubChem.
